{"data": "Results collected from several papers", "target": "cGMP-dependent protein kinase 2 (PRKG2, Homo sapiens, UniProt Q13237)", "Sequence (Q13237 1-762, as in one of the studies)": "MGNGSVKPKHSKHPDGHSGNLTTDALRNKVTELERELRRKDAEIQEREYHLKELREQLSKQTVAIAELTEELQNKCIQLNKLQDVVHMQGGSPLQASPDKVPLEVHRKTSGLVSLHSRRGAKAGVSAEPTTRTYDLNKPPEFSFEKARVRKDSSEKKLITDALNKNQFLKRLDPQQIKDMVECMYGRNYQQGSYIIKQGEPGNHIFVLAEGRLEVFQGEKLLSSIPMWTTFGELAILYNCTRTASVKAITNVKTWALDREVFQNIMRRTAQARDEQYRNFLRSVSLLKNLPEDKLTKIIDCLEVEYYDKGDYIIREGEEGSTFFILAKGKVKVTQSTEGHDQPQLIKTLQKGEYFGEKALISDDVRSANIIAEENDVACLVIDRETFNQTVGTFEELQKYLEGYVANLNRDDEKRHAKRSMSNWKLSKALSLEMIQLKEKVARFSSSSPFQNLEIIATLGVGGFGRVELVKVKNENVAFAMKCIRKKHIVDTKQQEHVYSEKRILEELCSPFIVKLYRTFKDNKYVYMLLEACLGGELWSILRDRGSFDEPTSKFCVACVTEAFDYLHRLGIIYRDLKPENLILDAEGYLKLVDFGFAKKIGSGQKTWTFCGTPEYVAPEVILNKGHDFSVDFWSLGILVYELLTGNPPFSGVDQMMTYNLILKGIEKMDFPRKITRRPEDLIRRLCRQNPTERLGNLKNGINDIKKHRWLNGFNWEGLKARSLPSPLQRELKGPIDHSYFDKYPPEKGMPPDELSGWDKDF"}
{"SMILES": "CCN1CCN(Cc2ccc(C(=O)Nc3ccc(C)c(Oc4ccc5c(c4)CC(=O)N5)c3)cc2C(F)(F)F)CC1", "observed": "binding", "method": "competition with immobilised ligand", "concentration": "1 µM", "remaining binding": "100%"}
{"SMILES": "C[C@H](c1ccc(F)cc1)N(Cc1cccc(C(=O)O)c1)C(=O)c1cnc2ccccc2c1", "observed": "cell-free assay", "method": "competition with immobilised ligand", "concentration": "1 µM", "remaining binding": "100%"}
{"SMILES": "Cc1cnn2ncc(-c3ccnc(N(C)C)n3)c2c1", "observed": "binding", "concentration": "1 µM", "remaining binding": "98%"}
{"SMILES": "O=C(c1ccc(Nc2nccc(-c3cc4ccccc4s3)n2)cc1)N1CCC(N2CCCC2)CC1", "observed": "binding", "method": "competition with immobilised ligand", "concentration": "1 µM", "remaining binding": "33%"}
{"SMILES": "CNCc1ccccc1-c1csc([C@H](C)Nc2nc(C)nc3cc(OC)c(OC)cc23)c1", "observed": "cell-free assay", "method": "competition with immobilised ligand", "concentration": "1 µM", "remaining binding": "93%"}
{"SMILES": "O=C(c1ccc(Nc2ncc(Cl)c(-c3cc4ccccc4s3)n2)cc1)N1CCC(N2CCCC2)CC1", "observed": "binding", "method": "competition with immobilised ligand", "concentration": "1 µM", "remaining binding": "13%"}
{"SMILES": "C[C@@H](c1ccc(-n2cnc3c(N)ncnc32)cc1)N1CCc2nn(C)c(Cc3ccccc3)c2C1=O", "observed": "binding", "method": "competition with immobilised ligand", "concentration": "0.1 µM", "remaining binding": "73%"}
{"SMILES": "CN(C)c1nccc(-c2cnc3ncccn23)n1", "observed": "binding", "concentration": "1 µM", "remaining binding": "69%"}
{"SMILES": "O=C(NCC1CCOCC1)c1n[nH]cc1NC(=O)c1c(F)cccc1F", "observed": "binding", "method": "competition with immobilised ligand", "concentration": "1 µM", "remaining binding": "88%"}
{"SMILES": "COc1cnc(Nc2cccc(S(N)(=O)=O)c2)nc1N1CCN(c2ccccc2)CC1", "observed": "binding", "method": "competition with immobilised ligand", "concentration": "1 µM", "remaining binding": "92%"}
{"SMILES": "c1cncc(-c2cccc(Nc3nccc(NC4CCCCC4)n3)c2)c1", "observed": "binding", "method": "competition with immobilised ligand", "concentration": "10 µM", "remaining binding": "74%"}
{"SMILES": "CCS(=O)(=O)c1cc2cc(C[C@@](O)(CC(C)(C)c3ccc(F)cc3C(N)=O)C(F)(F)F)[nH]c2cn1", "observed": "cell-free assay", "method": "competition with immobilised ligand", "concentration": "1 µM", "remaining binding": "86%"}
{"SMILES": "C=CC(=O)N1CCC(C(=O)NCC(=O)N2CCN(c3nc(-c4cnc(N)nc4C(F)F)nc(N4CCOCC4)n3)CC2)CC1", "observed": "binding", "method": "competition with immobilised ligand", "concentration": "1 µM", "remaining binding": "69%"}
{"SMILES": "Nc1cnc(N2CCc3cc(S(=O)(=O)Nc4c(F)cc(Cl)cc4F)cc(N4CCCC4=O)c32)nc1", "observed": "cell-free assay", "method": "competition with immobilised ligand", "concentration": "1 µM", "remaining binding": "84%"}
{"SMILES": "N[C@@H]1CCN(c2nccc(-c3cnn4ncccc34)n2)C1", "observed": "binding", "concentration": "1 µM", "remaining binding": "100%"}
{"SMILES": "O=C1NC(c2ccccn2)Sc2ccccc21 (stereo not shown)", "observed": "cell-free assay", "method": "competition with immobilised ligand", "concentration": "1 µM", "remaining binding": "90%"}
{"SMILES": "F[C@@H]1CCN(c2nccc(-c3cnn4ncccc34)n2)C1", "observed": "binding", "concentration": "1 µM", "remaining binding": "93%"}
{"SMILES": "Cn1nc(C(=O)NCc2ccc(C(=O)O)cc2)cc1-c1ccc2[nH]ccc2c1", "observed": "cell-free assay", "method": "competition with immobilised ligand", "concentration": "0.1 µM", "remaining binding": "78%"}
{"SMILES": "CN(C)c1ncc(F)c(-c2cnn3ncccc23)n1", "observed": "binding", "concentration": "1 µM", "remaining binding": "100%"}
{"SMILES": "Cc1cnc(Nc2ccc(C(=O)N3CCC(N4CCCC4)CC3)cc2)nc1-c1cc2ccccc2s1", "observed": "binding", "method": "competition with immobilised ligand", "concentration": "1 µM", "remaining binding": "2.8%"}
{"SMILES": "CO[C@@H](C)c1c(Nc2ccc([C@H](N(C)C(=O)C3CCS(=O)(=O)CC3)C(F)(F)F)cc2)cnc2cc(Cl)nn12", "observed": "cell-free assay", "method": "competition with immobilised ligand", "concentration": "1 µM", "remaining binding": "100%"}
{"SMILES": "CN(CCCC(F)(F)F)c1nccc(-c2cnn3ncccc23)n1", "observed": "binding", "concentration": "1 µM", "remaining binding": "96%"}
